# Screening results: PubChem BioAssay, several laboratories
# ARFGAP1 inh – inhibitors of rat ARFGAP1; Q62848; Arfgap1-stimulated ARF1 GTP hydrolysis, GDP FP detection; inhibition, % at 16.5 µM; 0.26% of 360,000 active; AID 651572;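 active means inhibition above a per-plate limit, mean inhibition of low control wells plus 3 SD, cut at about 25% in these data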;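 further: 0% = DMSO wells with enzyme and 100% = wells lacking Arfgap1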
# Target sequence (Q62848 1-136 limits assumed): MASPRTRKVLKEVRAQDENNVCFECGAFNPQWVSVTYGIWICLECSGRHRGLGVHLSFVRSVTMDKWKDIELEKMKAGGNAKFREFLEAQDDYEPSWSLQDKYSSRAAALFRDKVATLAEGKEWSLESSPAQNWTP
#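 System: truncated rat Arfgap1 GAP domain / Medium: HEPES-based buffer, pH 7.5 / Also added: N-terminally truncated human ARF1-GTP substrate / Incubation: enzyme reaction 120 min at 25 °C after 20 min preincubation / Measured by: FP of antibody-bound GDP Alexa 633 tracer, ex 620/em 688 nm / Replicates: singlicate, each compound tested once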
# SMARCA2 activ – SMARCA2 function activation, primary screen; MG213 cells, MMTV-luciferase reporter, dexamethasone, overnight; activation, % at 9.1 µM; 1% of 370,000 active; AID 652017; in the data active means activation above about 7.8%;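 further: 0% = vehicle wells and 100% = reference activator wells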
# ASAP1 inh – inhibitors of human ASAP1 ArfGAP activity. Q9ULH1. ASAP1-stimulated ARF1 GTP hydrolysis, GDP FP detection. inhibition, % at 16.5 µM. 0.19% of 360,000 active. AID 624377; in the data active means inhibition above about 25%;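 further: 0% = vehicle with enzyme and substrate and 100% = no enzyme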
# Target sequence (Q9ULH1 325-724 limits assumed): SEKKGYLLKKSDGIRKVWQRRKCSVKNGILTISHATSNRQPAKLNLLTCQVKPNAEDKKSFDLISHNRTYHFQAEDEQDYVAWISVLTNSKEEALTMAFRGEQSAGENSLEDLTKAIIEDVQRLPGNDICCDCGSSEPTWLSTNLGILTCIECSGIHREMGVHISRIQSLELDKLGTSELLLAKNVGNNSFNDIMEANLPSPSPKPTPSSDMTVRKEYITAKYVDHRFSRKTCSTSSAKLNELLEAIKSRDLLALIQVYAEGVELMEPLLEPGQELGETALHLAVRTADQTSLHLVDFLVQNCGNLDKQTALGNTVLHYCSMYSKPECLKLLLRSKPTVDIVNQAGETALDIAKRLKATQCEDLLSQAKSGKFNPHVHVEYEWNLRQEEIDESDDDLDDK
# esBAF inh – inhibitors of esBAF chromatin remodeling in mouse ES cells; Bmi1-luciferase knock-in reporter, 24 h; 100% = twice the neutral-well signal; reporter increase, % at 12.5 µM; 2% of 350,000 active; AID 602393; in the data active means activation above about 40%;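 further: 0% = median of the plate's neutral control wells and 100% = double that signal; a rise in the Bmi1 reporter signal indicates esBAF inhibition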
# Numbers without * were called inactive; . = not tested or not shown. Rows were chosen to be rich in hits. Some 2.6% of all compounds tested hit in one or more screens of this group.
SMILES,ARFGAP1 inh,SMARCA2 activ,ASAP1 inh,esBAF inh
Cc1cccc(-n2ncc3c(N4CC(C)CC(C)C4)ncnc32)c1 (configuration not stated),4,6,1,62*
Cc1nc(C(C)NC(=O)CCc2nnc(CCCc3ccccc3)o2)c(C)s1 (configuration not stated),3,5,0,70*
C[C@@H]1CN([C@@H](C)CO)C(=O)c2cc(NS(C)(=O)=O)ccc2O[C@@H](C)CCCCO[C@@H]1CN(C)C(=O)Nc1ccc(F)cc1,.,.,.,-1
Cc1ccc(-c2csc(C(O)c3ccc(F)cc3)n2)cc1C (configuration not stated),13,2,11,24
Cc1ccccc1Nc1c(-c2ccc(N3CCOCC3)cc2)nc2cnccn12,1,3,18,56*
C[C@@H]1CN([C@H](C)CO)C(=O)c2cc(NC(=O)c3ccccc3)ccc2O[C@@H](C)CCCCO[C@H]1CN(C)Cc1ccc(C(F)(F)F)cc1,.,.,.,-21
CCCCCCSc1nsc(NC(C)=O)n1,-6,3,2,60*
Cc1cc(C(=O)COC(=O)c2ccc(NC(=O)CC#N)cc2)c(C)n1CC(F)(F)F,3,0,0,62*
Cc1cc2c(nn1)CCc1nonc1-2,.,.,.,1
Cc1ccc(S(=O)(=O)N(C)C[C@H]2Oc3ccc(NC(=O)Cc4ccccc4)cc3C(=O)N([C@H](C)CO)C[C@H]2C)cc1,.,.,.,5
Cn1cccc1/C=N/N1CCN(Cc2ccc(Cl)cc2)CC1,-6,-1,0,-3
Cc1cccc(-c2noc(Cc3ccccc3)n2)c1,-2,5,9,103*
C[C@H](CO)N1C[C@H](C)[C@@H](CN(C)Cc2ccc(C(=O)O)cc2)OCc2ccccc2-c2c(n(C)c3ccccc23)C1=O,.,.,.,-1
CC(=O)Nc1ccc(OCc2nnc(-c3ccc(Cl)cc3)o2)cc1,8,1,12,.
Cc1ccc(S(=O)(=O)N[C@H]2CC[C@H](CCn3cc(-c4cccc(F)c4)nn3)O[C@H]2CO)cc1,.,.,.,-4
CCOc1ccc(Nc2nc3ccccc3n2C)cc1,-2,4,1,52*
COCc1cc(C)nc2sc(C(=O)Nc3nccs3)c(N)c12,-1,0,8,56*
O=C(Cn1cccc1C(=O)c1ccccc1)NCc1ccccc1Cl,3,4,0,56*
N/C(=N\OC(=O)c1ccc([N+](=O)[O-])cc1)c1ccc(Br)cc1,7,-2,8,34
CCCC#Cc1cnc2c(c1)C(=O)N([C@@H](C)CO)C[C@H](C)[C@H](CN(C)C(=O)Nc1ccccc1OC)O2,.,.,.,0
Cc1ccc2c(c1)COc1c3ccc(C(=O)NC(C)C)cc3nn1-2,-5,3,7,84*
O=[N+]([O-])c1ccc(/C=N/Nc2ccc3ccccc3c2)o1,-4,3,25*,.
Fc1cccc(-c2cc3nc4c(c(N5CCC6(CC5)OCCO6)n3n2)CCCC4)c1,-4,3,-13,52*
C[C@H]1CN([C@@H](C)CO)C(=O)Cc2cc(NC(=O)Nc3ccc4c(c3)OCO4)ccc2O[C@@H]1CN(C)Cc1ccccc1,.,.,.,48*
Cc1cccnc1Nc1nc(-c2ccc(O)cc2)cs1,-4,4,11,58*
SMILES,ARFGAP1 inh,SMARCA2 activ,ASAP1 inh,esBAF inh
c1ccc(CNc2c3ccccc3nc3ccccc23)cc1,-3,7,6,7
O=C(CSc1ccc(-c2cccs2)nn1)N1CCCCC1,2,0,4,33
CCCC(=O)Nc1ccc2c(c1)C(=O)N(C)C[C@H](OC)[C@@H](C)CN(Cc1ccc(-c3ccccn3)cc1)[C@@H](C)CO2,.,.,.,112*
COc1ccc(Cc2nc3ccc(C(=O)N4CCCCC4CCO)cc3o2)cc1 (configuration not stated),6,-1,17,9
CCOC(=O)c1sc(NC(=O)c2ccc(C)o2)nc1C,13,4,4,62*
CCOc1ccc2c(c1)sc(=NC(=O)C1CC1)n2C,1,6,-2,60*
O=C1/C(=C/c2cccnc2)CCc2c1[nH]c1ccccc21,21,-5,1,.
COc1ccc2oc(=O)cc(C)c2c1,-2,0,4,.
c1ccc2c(-c3nc(-c4ccncc4)no3)cccc2c1,0,3,-6,46*
Cc1ccnc(NC(=O)c2ccc(Cl)s2)c1,.,.,.,61*
COC(=O)c1ccc(-n2c(C)cc(C(=O)COC(=O)CNS(=O)(=O)c3ccc(C)cc3)c2C)cc1,4,-3,10,.
COCC(=O)Nc1ccc2c(c1)[C@H]1C[C@H](CC(=O)N(C)C)O[C@H](CO)[C@H]1O2,.,.,.,2
CCc1cccc2c(C(=O)COC(=O)c3nccnc3N)c[nH]c12,5,1,10,79*
c1ccc(OCc2nc3ccccc3[nH]2)cc1,0,8,5,51*
O=C(NNC(=O)c1cccc2ccccc12)c1ccc(Cl)cc1Cl,0,3,-3,61*
Cc1cc(C(=O)Nc2ccc3c(c2)C(=O)N(C)[C@@H]2CC[C@H](CC(=O)O)O[C@@H]2CO3)no1,.,.,.,2
Cc1ccc2nc(-c3ccc(Cl)cc3)c(Cc3ccsc3)n2c1,-12,7.8*,-5,.
COc1ccc(C2OC3=C(Nc4cc(C)c(C)cc4N3)C2=O)cc1 (configuration not stated),8,2,-7,56*
FC(F)(F)c1cccc(NC(=S)N2CCCCCC2)c1,-15,-3,0,13
COc1ccc2oc3ccc(OC)cc3c(=O)c2c1,19,2,8,98*
C[C@@H]1CN([C@H](C)CO)C(=O)c2cc(NS(=O)(=O)c3cn(C)cn3)ccc2O[C@@H]1CN(C)C,.,.,.,-2
C[C@@H]1CN([C@@H](C)CO)C(=O)c2cc(NS(C)(=O)=O)ccc2O[C@@H](C)CCCCO[C@H]1CN(C)C(=O)c1ccncc1,.,.,.,0
COc1nc(-c2ccccc2)ccc1-c1noc(-c2ccco2)n1,-2,3,1,76*
O=c1oc(CCCO)cc2ccc(/C=C/c3cccc([N+](=O)[O-])c3)cc12,1,6,6,49*
COc1cccc(S(=O)(=O)N2C[C@@H](O)COC[C@H]3O[C@@H](CC(=O)Nc4ccccc4)CC[C@@H]32)c1,.,.,.,-2
SMILES,ARFGAP1 inh,SMARCA2 activ,ASAP1 inh,esBAF inh
O=C(C[C@H]1C[C@@H]2c3cc(NC(=O)CC4CC4)ccc3O[C@@H]2[C@H](CO)O1)NCc1cccc(F)c1,.,.,.,-8
COc1cc(C)ccc1OCc1cc(C(=O)NCc2ccncc2)no1,-4,7,-18,52*
Cc1ccc(OCc2cc(C(=O)N3CCC(c4ccccc4Cl)C3)no2)cc1C (configuration not stated),9,2,9,57*
COc1ccc(OCC(=O)Nc2cccc(-c3nc4ccccc4o3)c2)cc1,-4,0,8,51*
COc1ccc(NC(=O)Nc2ccc3c(c2)CC(=O)N([C@@H](C)CO)C[C@H](C)[C@@H](CN(C)S(=O)(=O)c2ccccc2)O3)cc1,.,.,.,5
Cc1ccc(C(=O)Nc2cccc(Oc3ccccc3)c2)o1,8,2,-4,69*
Cc1cc(N/N=C/c2cccc(Cl)c2)nc(-n2nc(C)cc2C)n1,8,2,7,6
Fc1ccc2cc(-c3cccnc3)ncc2c1,-8,5,-10,50*
COc1cc(-c2ccc3c(=O)c4ccccc4n(C)c3c2)cc(OC)c1OC,15,1,16,13
COc1ccc(NC(=S)NC(=O)c2ccc(Br)o2)cc1,-12,3,10,46*
